Screening results: PubChem BioAssay, several laboratories
NPY Y2 blocker: NPY-Y2 (human) receptor antagonism; inhibition, % at 2.7 µM; 140,000 tested, 0.99% active; NPY-Y2 expressing cells, antagonist mode; P49146; in the data active = inhibition above about 17%;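 also: 0% = vehicle with agonist challenge and 100% = reference antagonist with challenge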
NPY-Y1 PAM-ag: potentiators or agonists of human neuropeptide Y receptor Y1; P25929; 220,000 tested, 0.37% active; activation, % at 3.6 µM; AID 1304; NPY-Y1 expressing cells, potentiator/agonist activation; in the data active = activation above about 33%, passing the limit was not always enough;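 also: cells stimulated with NPY at EC10 then isoproterenol at EC100; 0% = low agonist plus stimulus and 100% = saturating agonist plus stimulus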
EP2 antag: inhibitors of human EP2 prostaglandin E2 receptor | P43116 | C6 glioma cells expressing human EP2, cAMP TR-FRET; cells stimulated with saturating PGE2 | inhibition, % at 25 µM | 260,000 tested, 0.52% active;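 active = percent inhibition above 40 after rounding to a whole number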;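 also: rat C6 glioma host cells with rolipram phosphodiesterase inhibitor present; the protocol text gives 20 µM as final concentration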
Target sequence (P43116 whole entry, looked up): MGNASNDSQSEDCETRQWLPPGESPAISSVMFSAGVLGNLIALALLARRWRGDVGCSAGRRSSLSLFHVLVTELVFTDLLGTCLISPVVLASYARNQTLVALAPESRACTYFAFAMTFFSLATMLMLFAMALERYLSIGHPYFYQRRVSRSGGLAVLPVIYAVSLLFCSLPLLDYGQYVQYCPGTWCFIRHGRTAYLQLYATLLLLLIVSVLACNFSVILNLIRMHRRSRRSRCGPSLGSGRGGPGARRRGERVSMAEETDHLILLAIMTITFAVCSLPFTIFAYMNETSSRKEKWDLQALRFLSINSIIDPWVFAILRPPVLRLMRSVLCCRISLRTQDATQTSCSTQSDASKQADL
NPY Y1 blocker: antagonists of human neuropeptide Y receptor Y1 | P25929 | HEK293-CNG Y1 cells, membrane potential fluorescence; NPY at EC95, then isoproterenol | inhibition, % at 3.6 µM | 200,000 tested, 1% active;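 active = inhibition above the campaign mean inhibition of all tested compounds plus 3 SD, cut at about 20% in these data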;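 also: 0% = DMSO wells given NPY plus isoproterenol and 100% = isoproterenol alone without NPY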
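Material: Y1- and CNG-channel-expressing HEK293 cells / Probe or stimulus: NPY 25 nM then isoproterenol 1 µM plus Ro 20-1724 25 µM / Doses: 3.6 µM single dose, DMSO 0.4% / Schedule: compound incubation 1 h at room temperature, readout 45 min post-stimulation / Signal: membrane potential fluorescence / Benchmarks: isoproterenol-only wells as full block versus NPY-plus-isoproterenol wells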
EP2 mod: modulators of human EP2 prostaglandin E2 receptor; P43116; EP2-expressing cells, cAMP HTRF FRET, PGE2 co-stimulation; induction, % at 25 µM; 260,000 tested, 0.83% active;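 active = compounds whose cAMP rise, as percent of the full-agonist control response, exceeds 60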;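 also: rat C6 glioma line stably carrying human EP2 under a CMV promoter; the protocol text gives 20 µM as final concentration; 100% = response of wells given 1 µM PGE2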
NPY2 pot ag: human NPY-Y2 potentiation or agonism, primary screen; P49146; cells expressing NPY-Y2, potentiator/agonist read-out; activation, % at 3.6 µM; 220,000 tested, 0.45% active; in the data active = activation above about 27%;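 also: cells stimulated with NPY near EC25 plus isoproterenol at EC100; 0% = vehicle plus submaximal agonist and 100% = vehicle plus saturating agonist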
The depositor's hits bear a star; x = not tested or not shown; ! = not confirmed by another sample. Sampled rows, rich in hits. Any-hit rate of the full collection: about 2.8%.

SMILES	NPY Y2 blocker	NPY-Y1 PAM-ag	EP2 antag	NPY Y1 blocker	EP2 mod	NPY2 pot ag
COC(=O)c1cc(C#N)c(SCc2ccccc2)nc1C	3	-25	8	4	56	-1
CC(Sc1nnc2c(n1)[nH]c1ccccc12)C(=O)N1CCCCCC1 (stereo not drawn)	x	x	0	x	-28	x
NS(=O)(=O)c1cc(Br)c(N=Nc2ccc(O)c3ncccc23)c(Br)c1	x	x	47*	x	-17	x
O=C1C(SCCO)=C(SCCO)C(=O)c2ccccc21	x	x	43*	x	-60	x
CCC(c1nnnn1C(C)(C)C)N(Cc1ccccc1)Cc1cc2cc(OC)ccc2[nH]c1=O (stereo not drawn)	x	x	12	x	68*	x
COc1cc2c(cc1O)[C@@H](c1cc(O)c(O)c(OC)c1)[C@](O)(C(=O)O)[C@@H](CO)[C@@H]2O	x	x	54*	x	7	x
CC1CC(=O)NN=C1c1ccc(NCCO)c([N+](=O)[O-])c1 (stereo not drawn)	78*	-85	9	78*	43	-46
O=C(/C=C/c1ccc(Cl)cc1)NC(=S)NN1CCCCC1c1cccnc1 (stereo not drawn)	40*	-34	3	2	22	-6
Nc1cccc2nsnc12	x	16	9	x	-22	0
COc1ccc(CN(C(=O)c2ccco2)c2ccc(Br)cc2)cc1OC	6	23	3	2	17	2
CC(C)CC(=O)Nc1c2c(nn1-c1ccc(F)cc1)CSC2	3	93*	4	-4	20	100*
CCN(CC)C(=O)c1sc2[nH]c(=S)n(-c3ccccc3)c(=O)c2c1C	-2	1	10	3	61*	-3
CC1CC(C)CN(c2oc(-c3ccco3)nc2C#N)C1 (stereo not drawn)	27*	-33	x	24*	0	3
Cc1cccc(-n2c(-c3ccco3)nn(CC(=O)NC3CCCCC3)c2=O)n1	x	x	5	x	-8	x
CCC(=O)Nc1sc2c(c1C#N)CCCCC2	1	16	13	3	62*	-13
COc1ccccc1NC(=O)CSc1nc2ccccc2cc1Cc1ccccc1	21*	-70	6	26*	-6	-8
O=C(/C=C/c1ccccc1)NCCc1c[nH]c2ccccc12	x	x	74*	x	-134	x
Cn1cc(/C(Cc2ccccc2)=N\O)c2ccccc21	3	-11	5	4	64*	0
Cc1ccc(-n2nnnc2SCC(=O)Nc2ccccc2N2CCCCC2)cc1C	28*	10	11	48*	35	-5
O=C(O)C1CCCCC1C(=O)Nc1ccc(F)cc1F (stereo not drawn)	-1	5	0	-1	31	-1
Cc1cc(SCC(=O)N/N=C/c2ccc(O)c(O)c2)c(C)cc1Br	3	14	50*	2	-33	10
Cc1ccc(CN2CC(C(=O)Nc3cc(S(C)(=O)=O)ccc3Cl)CC2=O)cc1 (stereo not drawn)	0	0	11	8	6	-3
CCOC(=O)c1cc(C(=O)c2cccs2)n2ccc(C(C)=O)cc12	4	5	10	-2	64*	-5
COc1ccc(S(=O)(=O)N(CCc2ccccc2)Cc2cc3cccc(C)c3[nH]c2=O)cc1	x	x	15	x	9	x
CC(=O)OCC(=O)NCc1ccc2c(c1)OCO2	0	1	10	-3	19	9
SMILES	NPY Y2 blocker	NPY-Y1 PAM-ag	EP2 antag	NPY Y1 blocker	EP2 mod	NPY2 pot ag
COC(=O)N(NC(=O)C(O)(CCC(C)C)CCC(C)C)c1ccccc1	26*	-40	4	52*	36	-15
CC(C)NCC(O)COc1ccc2c(c1)CCC2 (stereo not drawn)	3	105*	1	-12	-18	96*
O=C(c1ncoc1-c1ccc(F)cc1)N1CCN(Cc2ccc3c(c2)OCO3)CC1	x	x	4	x	-66	x
Cc1nn(CCC(=O)NC2CCN(Cc3cccc(F)c3)CC2)c(C)c1C	x	x	4	x	-17	x
CCCOC(=O)C(C)Nc1n[nH]c(=S)[nH]c1=O (stereo not drawn)	x	x	86*	x	-55	x
O=C(COc1ccc(Cl)cc1Cl)NNC(=O)c1cccs1	x	x	4	x	-5	x
COc1ccc(CCNC(=O)CSc2nc(-c3cccs3)cc(C(F)(F)F)n2)cc1OC	x	x	5	x	-82	x
Cc1cccc(NC(=O)c2cc(-c3ccc(C)s3)nc3ccccc23)n1	23*	-117	13	28*	22	-87
CC(=O)n1cc(C(C[N+](=O)[O-])SCCN)c2ccccc21 (stereo not drawn)	0	20	50*	4	-50	-3
CCCCCn1c(-c2ccco2)nc2nc3ccccc3nc21	13	-12	x	12	56	-13
CC(C)(C)NC(=O)COC(=O)CCC(=O)c1ccc(F)cc1	x	-20	89*	5	-8	0
CN(CC(=O)O)C(=O)c1ccco1	x	x	6	x	-38	x
CCOC(=O)c1cnc(-n2nc(C)cc2C)nc1NC1CCCCC1	20*	-146	8	31*	55	1
O=C(O)CCC(=O)Nc1nc(-c2ccccc2)cs1	22*	-41	13	12	22	-14
CCc1ccc2c(c1)C(c1ccc([N+](=O)[O-])cc1)=NNC(c1ccc(Br)cc1)=N2	0	-7	7	5	12	11
CC(=O)/C=C(\C)Nc1ccc(-c2cnc(-c3ccccc3)o2)cc1	-1	20	20	-8	-26	22
COC(=O)c1ccccc1NC(=O)CSc1nnnn1C1CCCCC1	7	-27	13	3	35	-5
CCOc1ccc2ccccc2c1C1C(C#N)=C(N)Oc2n[nH]c(C)c21 (stereo not drawn)	x	x	10	x	16	x
O=C(O)[C@H](Cc1ccc(O)c([N+](=O)[O-])c1)N1C(=O)c2ccccc2C1=O	x	x	51*	x	10	x
N#CC(C#N)=C1C=CC=CN1/C(=C\c1ccco1)C(=O)c1ccc(-c2ccccc2)cc1	7	-48	11	2	4	-11
O=C(c1ccco1)N1CCN(c2c(-c3ccccc3)c3cc(Cl)ccc3[nH]c2=O)CC1	6	1	9	2	47	-19
COc1ccc(C)cc1NS(=O)(=O)c1ccc(NC(=O)CN(c2cc([N+](=O)[O-])ccc2C)S(C)(=O)=O)cc1	-3	40*	16	-9	-43	27*
Oc1cccc2ccc(SSc3ccc4cccc(O)c4n3)nc12	x	x	106*	x	-63	x
CCOC(=O)c1c2c(n3ccccc13)C(=O)c1ccccc1C2=O	x	x	46*	x	-42	x
CCCCc1ccc(Nc2nc(CCC)cc(=O)[nH]2)cc1	-1	10	11	-3	61*	10
SMILES	NPY Y2 blocker	NPY-Y1 PAM-ag	EP2 antag	NPY Y1 blocker	EP2 mod	NPY2 pot ag
CCOC(=O)c1sc(NC(=O)CN2CCCC2)c(C(=O)OCC)c1C	1	-19	x	9	37	3
CC(C)NCC(O)COc1ccc(CC(N)=O)cc1 (stereo not drawn)	2	14	10	-1	-10	15
C/C(Cl)=C\CSc1nc2c(c(=O)[nH]c(=O)n2C)n1Cc1cccc(C)c1	x	x	14	x	86*	x
CS[C@@]12C(=O)C[C@@]3(C)[C@@H](CC[C@@]3(O)C(=O)CO)[C@H]1CCC1=CC(=O)CC[C@]12C	x	x	51*	x	7	x
CCCN1/C(=C/c2ccc3ccc(OC)cc3[n+]2CCC)Sc2cc(C)ccc21	x	x	26	x	-71	x
NNC(=O)c1cccc(S(=O)(=O)Nc2cccc(C(F)(F)F)c2)c1	x	20	3	x	12	2
CCOC(=O)c1sc(NC(=O)COc2ccc(Cl)cc2C)c(C#N)c1C	x	x	8	x	-31	x
CCCc1nc2ccccc2n1CC(O)COCc1ccccc1 (stereo not drawn)	x	x	11	x	-12	x
CCC(C)C(=O)Nc1ccc([N+](=O)[O-])cc1OC (stereo not drawn)	x	19	7	-2	-25	5
